# Experimental data: ChEMBL document CHEMBL1131023, “Identification of a dihydropyridine as a potent alpha1a adrenoceptor-selective antagonist that inhibits phenylephrine-induced contraction of the human prostate” (J Med Chem, 1998)
# Key:
# [1] = biological target: T1, Alpha-1A adrenergic receptor (Homo sapiens, UniProt P35348); test: Binding affinity determined by displacement of [3H]prazosin from alpha-1A adrenergic receptor
# T1 sequence (P35348 whole entry): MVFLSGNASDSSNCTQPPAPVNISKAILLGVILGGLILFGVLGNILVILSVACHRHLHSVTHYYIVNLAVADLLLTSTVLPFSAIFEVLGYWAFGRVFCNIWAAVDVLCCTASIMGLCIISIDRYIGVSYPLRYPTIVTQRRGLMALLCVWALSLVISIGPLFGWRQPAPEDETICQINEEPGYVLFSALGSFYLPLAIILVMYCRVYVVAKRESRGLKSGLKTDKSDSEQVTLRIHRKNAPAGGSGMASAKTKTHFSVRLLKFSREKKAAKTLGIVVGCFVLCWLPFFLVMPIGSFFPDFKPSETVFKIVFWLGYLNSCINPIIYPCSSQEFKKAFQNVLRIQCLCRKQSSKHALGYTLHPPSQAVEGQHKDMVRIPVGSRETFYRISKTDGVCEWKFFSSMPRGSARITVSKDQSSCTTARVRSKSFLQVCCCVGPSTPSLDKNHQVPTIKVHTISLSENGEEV
# [2] = biological target: T2, Alpha-1D adrenergic receptor (Homo sapiens, UniProt P25100); test: Binding affinity determined by displacement of [3H]prazosin from alpha-1D adrenergic receptor
# T2 sequence (P25100 whole entry): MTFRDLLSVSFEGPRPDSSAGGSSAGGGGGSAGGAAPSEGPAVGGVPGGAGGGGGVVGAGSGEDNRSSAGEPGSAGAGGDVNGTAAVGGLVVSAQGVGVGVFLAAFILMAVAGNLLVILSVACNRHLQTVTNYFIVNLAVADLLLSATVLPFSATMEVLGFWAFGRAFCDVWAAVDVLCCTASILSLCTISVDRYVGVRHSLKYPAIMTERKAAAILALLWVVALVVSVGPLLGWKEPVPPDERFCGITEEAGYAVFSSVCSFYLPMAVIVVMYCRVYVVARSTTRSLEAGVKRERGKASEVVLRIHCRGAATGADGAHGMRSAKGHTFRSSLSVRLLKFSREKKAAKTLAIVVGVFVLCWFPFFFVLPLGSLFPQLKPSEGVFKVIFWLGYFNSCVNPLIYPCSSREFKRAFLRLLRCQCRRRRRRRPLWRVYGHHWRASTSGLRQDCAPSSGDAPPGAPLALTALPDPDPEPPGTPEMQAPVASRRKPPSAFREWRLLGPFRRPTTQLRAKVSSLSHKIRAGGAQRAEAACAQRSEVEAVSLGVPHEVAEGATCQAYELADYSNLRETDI
# Method in brief: (§1)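 Radioligand displacement binding at the cloned receptor, incubated for 30 min.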
# [3] = biological target: T3, Alpha-2B adrenergic receptor (Homo sapiens, UniProt P18089); test: Binding affinity determined by displacement of [3H]rauwolscine from alpha-2B adrenergic receptor
# T3 sequence (P18089 whole entry): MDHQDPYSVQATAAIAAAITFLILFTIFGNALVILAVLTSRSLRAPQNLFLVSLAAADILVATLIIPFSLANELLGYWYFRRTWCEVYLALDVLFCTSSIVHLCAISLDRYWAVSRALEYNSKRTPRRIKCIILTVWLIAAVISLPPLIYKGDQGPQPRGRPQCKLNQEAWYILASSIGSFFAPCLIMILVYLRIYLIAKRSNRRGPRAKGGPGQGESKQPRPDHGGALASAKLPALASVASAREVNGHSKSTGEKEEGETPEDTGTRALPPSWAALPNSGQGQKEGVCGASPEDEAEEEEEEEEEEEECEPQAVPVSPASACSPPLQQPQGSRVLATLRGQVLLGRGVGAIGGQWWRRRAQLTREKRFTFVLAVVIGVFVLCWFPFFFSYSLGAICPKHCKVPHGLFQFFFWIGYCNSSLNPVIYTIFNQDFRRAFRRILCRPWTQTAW
# [4] = biological target: Voltage-gated L-type calcium channel (Rattus norvegicus, UniProt P22002+Q02485+P27732); test: Binding affinity at the L-type [Ca2+] channel from rat brain homogenate by [3H]nitrendipine displacement.; type: tissue-based
# [5] = biological target: T4, Alpha-1B adrenergic receptor (Homo sapiens, UniProt P35368); test: Binding affinity determined by displacement of [3H]prazosin from alpha-1B adrenergic receptor
# T4 sequence (P35368 whole entry): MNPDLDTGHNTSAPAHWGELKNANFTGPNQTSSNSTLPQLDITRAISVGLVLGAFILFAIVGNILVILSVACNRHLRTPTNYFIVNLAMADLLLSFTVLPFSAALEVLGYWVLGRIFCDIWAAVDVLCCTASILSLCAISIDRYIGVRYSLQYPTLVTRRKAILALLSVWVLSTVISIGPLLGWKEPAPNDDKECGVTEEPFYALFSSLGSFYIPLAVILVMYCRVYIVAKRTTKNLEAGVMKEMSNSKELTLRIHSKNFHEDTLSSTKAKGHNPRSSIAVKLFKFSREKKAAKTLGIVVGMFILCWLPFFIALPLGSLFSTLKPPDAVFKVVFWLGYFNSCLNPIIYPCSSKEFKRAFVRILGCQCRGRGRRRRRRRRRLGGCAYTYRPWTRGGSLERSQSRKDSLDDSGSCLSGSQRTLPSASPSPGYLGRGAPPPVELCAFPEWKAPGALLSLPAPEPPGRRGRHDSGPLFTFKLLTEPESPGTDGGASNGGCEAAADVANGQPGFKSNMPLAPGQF
# [6] = biological target: T5, Alpha-2C adrenergic receptor (Homo sapiens, UniProt P18825); test: Binding affinity assayed by displacement of [3H]rauwolscine from human alpha-2C adrenergic receptor; method in brief: as §1
# T5 sequence (P18825 whole entry): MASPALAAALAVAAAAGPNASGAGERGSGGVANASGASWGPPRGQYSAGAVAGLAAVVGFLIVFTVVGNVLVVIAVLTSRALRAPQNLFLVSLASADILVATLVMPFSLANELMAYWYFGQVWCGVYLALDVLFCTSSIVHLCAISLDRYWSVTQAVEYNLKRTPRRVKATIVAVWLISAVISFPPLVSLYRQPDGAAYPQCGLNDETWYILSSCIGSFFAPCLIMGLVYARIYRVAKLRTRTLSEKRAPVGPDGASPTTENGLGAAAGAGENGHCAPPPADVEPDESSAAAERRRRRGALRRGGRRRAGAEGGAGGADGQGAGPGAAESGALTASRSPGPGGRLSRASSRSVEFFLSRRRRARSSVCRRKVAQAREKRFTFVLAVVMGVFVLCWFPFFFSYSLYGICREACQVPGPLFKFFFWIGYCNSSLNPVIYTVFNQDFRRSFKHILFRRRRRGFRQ
# [7] = biological target: T6, Alpha-2A adrenergic receptor (Homo sapiens, UniProt P08913); test: Binding affinity determined by displacement of [3H]rauwolscine from alpha-2A adrenergic receptor; method in brief: as §1
# T6 sequence (P08913 whole entry): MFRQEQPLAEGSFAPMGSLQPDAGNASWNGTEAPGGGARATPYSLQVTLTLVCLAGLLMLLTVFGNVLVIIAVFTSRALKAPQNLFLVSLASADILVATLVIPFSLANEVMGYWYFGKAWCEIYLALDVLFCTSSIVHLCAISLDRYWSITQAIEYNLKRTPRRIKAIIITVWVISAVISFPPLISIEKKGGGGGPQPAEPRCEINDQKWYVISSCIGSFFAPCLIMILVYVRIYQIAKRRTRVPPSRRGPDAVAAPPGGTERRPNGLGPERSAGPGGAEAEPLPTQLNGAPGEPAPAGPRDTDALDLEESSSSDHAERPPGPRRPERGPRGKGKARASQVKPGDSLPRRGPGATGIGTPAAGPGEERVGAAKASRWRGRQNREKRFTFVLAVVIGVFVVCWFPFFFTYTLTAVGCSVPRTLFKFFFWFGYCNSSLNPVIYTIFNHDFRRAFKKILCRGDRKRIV
smiles,measurement,setting,value
CNC(=O)C1=C(C)NC(C)=C(C(=O)NCCCN2CCC(c3ccccc3)(c3ccccc3)CC2)C1c1ccc([N+](=O)[O-])cc1 (stereo not given),Ki,[1],0.00447 µM
same,Ki,[2],0.759 µM
same,Ki,[3],0.933 µM
same,Log Ki,[4],< -6
same,Ki,[5],0.49 µM
CO/C(O)=C1\C(C)=NC(C)=C(C(=O)NCCCN2CCC(c3ccccc3)(c3ccccc3)CC2)C1c1ccc([N+](=O)[O-])c(OC)c1 (stereo not given),Ki,[1],0.00148 µM
same,Ki,[2],0.316 µM
same,Ki,[3],0.575 µM
same,Ki,[6],0.398 µM
same,Log Ki,[4],< -6
same,Ki,[5],0.162 µM
same,Ki,[7],0.631 µM
CC1=C(C(=O)O)C(c2ccc3c(c2)OCO3)C(C(=O)NCCCN2CCC(c3ccccc3)(c3ccccc3)CC2)=C(C)N1 (stereo not given),Ki,[1],0.316 µM
same,Ki,[2],1.74 µM
same,Ki,[3],0.2 µM
same,Ki,[6],0.776 µM
same,Ki,[5],0.977 µM
same,Ki,[7],1.17 µM
CC(C)C1=C(C(N)=O)C(c2ccc([N+](=O)[O-])cc2)C(C(=O)NCCCN2CCC(c3ccccc3)(c3ccccc3)CC2)=C(C(C)C)N1 (stereo not given),Ki,[1],0.0537 µM
same,Ki,[2],0.347 µM
CO/C(O)=C1\C(C)=NC(C)=C(C(=O)NCCCN2CCC(c3ccccc3)(c3ccccc3)CC2)C1c1ccc(Cl)cc1 (stereo not given),Ki,[1],0.00178 µM
same,Ki,[2],0.447 µM
same,Ki,[3],2.29 µM
same,Ki,[6],1 µM
same,Log Ki,[4],< -6
same,Ki,[5],0.123 µM
same,Ki,[7],2.14 µM
CC1=C(C(=O)NCCCN2CCC(c3ccccc3)(c3ccccc3)CC2)C(c2ccc([N+](=O)[O-])cc2)C(C(=O)N(C)C)=C(C)N1 (stereo not given),Log Ki,[4],< -6
CO/C(O)=C1\C(C)=NC(C)=C(C(=O)NCCCN2CCC(c3ccccc3)(c3ccccc3)CC2)C1c1ccc(OC)cc1 (stereo not given),Ki,[1],0.00708 µM
same,Ki,[2],0.49 µM
same,Ki,[3],1.51 µM
same,Ki,[6],1.15 µM
same,Log Ki,[4],< -6
same,Ki,[5],0.204 µM
same,Ki,[7],2.19 µM
CO/C(O)=C1\C(C)=NC(C)=C(C(=O)NCCCN2CCC(c3ccccc3)CC2)C1c1ccc(Cl)c([N+](=O)[O-])c1 (stereo not given),Ki,[1],0.000525 µM
same,Ki,[2],0.126 µM
same,Ki,[3],0.0912 µM
same,Ki,[6],0.0479 µM
same,Log Ki,[4],< -6
same,Ki,[5],0.0417 µM
same,Ki,[7],0.11 µM
CO/C(O)=C1\C(C)=NC(C)=C(C(=O)N(C)CCCN2CCC(c3ccccc3)(c3ccccc3)CC2)C1c1ccc([N+](=O)[O-])cc1 (stereo not given),Ki,[1],0.0204 µM
same,Ki,[2],0.501 µM
same,Ki,[3],0.49 µM
same,Ki,[6],0.245 µM
same,Log Ki,[4],< -6
same,Ki,[5],0.24 µM
same,Ki,[7],0.676 µM
CNC(=O)C1=C(C)NC(C)=C(C(=O)NCCCN2CCC(c3ccccc3)(c3ccccc3)CC2)C1c1ccc2c(c1)OCO2 (stereo not given),Ki,[1],0.0162 µM
same,Ki,[3],0.575 µM
same,Ki,[6],1.02 µM
same,Ki,[5],1.78 µM
same,Ki,[7],2.09 µM
CO/C(O)=C1\C(C)=NC(C)=C(C(=O)NCCCN2CCC(c3ccccc3)(c3ccccc3)CC2)C1c1ccc(C#N)cc1 (stereo not given),Ki,[1],0.00182 µM
same,Ki,[2],0.38 µM
same,Ki,[3],1.26 µM
same,Ki,[6],0.871 µM
same,Log Ki,[4],< -6
same,Ki,[5],0.151 µM
same,Ki,[7],0.759 µM
CC(=O)C1=C(C)NC(C)=C(C(=O)NCCCN2CCC(c3ccccc3)(c3ccccc3)CC2)C1c1ccc([N+](=O)[O-])cc1 (stereo not given),Log Ki,[4],< -6
CCC1=C(C(N)=O)C(c2ccc([N+](=O)[O-])cc2)C(C(=O)NCCCN2CCC(c3ccccc3)(c3ccccc3)CC2)=C(CC)N1 (stereo not given),Ki,[7],0.355 µM
CO/C(O)=C1\C(C)=NC(C)=C(C(=O)NCCN2CCC(c3ccccc3)(c3ccccc3)CC2)C1c1ccc([N+](=O)[O-])cc1 (stereo not given),Ki,[1],0.00871 µM
same,Ki,[2],1.15 µM
same,Ki,[3],0.513 µM
same,Ki,[6],0.245 µM
same,Log Ki,[4],< -6
same,Ki,[5],0.0776 µM
same,Ki,[7],0.447 µM
"CC1=C(C(N)=O)C(c2ccc([N+](=O)[O-])cc2)C(C(=O)NCCCN2CCC(c3ccccc3)(c3ccccc3)CC2)=C(C)N1 (single isomer, unassigned; (+))",Ki,[2],0.398 µM
same,Ki,[3],0.407 µM
"CC1=C(C(N)=O)C(c2ccc([N+](=O)[O-])cc2)C(C(=O)NCCCN2CCC(c3ccccc3)(c3ccccc3)CC2)=C(C)N1 (single isomer, unassigned; (-))",Ki,[2],0.224 µM
same,Ki,[3],0.282 µM
CC1=C(C(N)=O)C(c2ccc([N+](=O)[O-])cc2)C(C(=O)NCCCN2CCC(c3ccccc3)(c3ccccc3)CC2)=C(C)N1 (stereo in doubt; 19),Log Ki,[4],< -6
